Published values pooled from the literature.
Compare with care: the assays were run in different laboratories.
Matrix: plasma

| Structure (SMILES) | system | setting | measurement | result |
| --- | --- | --- | --- | --- |
| COc1nc(-c2cccc(-c3ccccc3)c2C)ccc1CNCCNC(=O)CCCCCCCCCCC(=O)N1CCN(CCNC(=O)c2cc3c(=O)n4cccc(C)c4nc3n(CCc3cccs3)c2=N)CC1 | male Sprague-Dawley rat | intravenous, 2 mg/kg | MRT(0-t) | 4.8 h |
| C=CC(=O)N1CCC[C@@H](n2nc(-c3ccc(Oc4ccccc4)cc3)c3c(N)ncnc32)C1 | male Wistar rat | oral, 40 mg/kg | MRT | 4.55 h |
| CCOc1c([C@H](C)n2nc(C)c3c(N)ncnc32)cc(Cl)c(F)c1[C@@H]1CNC(=O)C1 | male Sprague-Dawley rat | oral, 2 mg/kg, single dose | MRT(0-t) | 7.67 h |
| O=C1CCC(N2Cc3cc(C4CCN(Cc5ccccc5)CC4)ccc3C2=O)C(=O)N1 (centres unmarked) | male Sprague-Dawley rat | oral, 3 mg/kg | MRT(0-t) | 3 h |
| Cn1c(=O)c2[nH]cnc2n(C)c1=O | male Sprague-Dawley rat | intravenous, 11.25 mg/kg | MRT(0-t) | 3.3 h |
| CONC(=O)c1cccc2c1cc(C)n2-c1nc2c(c(NCc3ccccc3)n1)CCCN2 | male Sprague-Dawley rat | oral, 10 mg/kg, single dose | MRT | 1.55 h |
| CC[C@@H]([C@H](C)O)n1ncn(-c2ccc(N3CCN(c4ccc(OC[C@@H]5CO[C@@](Cn6cncn6)(c6ccc(F)cc6F)C5)cc4)CC3)cc2)c1=O | Sprague-Dawley rat | oral, 40 mg/kg | MRT(0-t) | 10.3 h |
| C[C@H]1[C@@H](O)O[C@@H]2O[C@@]3(C)CC[C@H]4[C@H](C)CC[C@@H]1[C@@]24OO3 | male Sprague-Dawley rat | oral, 10 mg/kg | MRT(0-t) | 1.56 h |
| COc1cc(-c2cc(C(C)=O)n3ccccc23)c(OC)cc1Cn1ccnc1 | male Sprague-Dawley rat | intravenous, 5 mg/kg | MRT(0-t) | 1.14 h |
| C[C@@]12C[C@@]3(O)O[C@@H](O1)[C@]1(COC(=O)c4ccccc4)[C@H]3C[C@@]12O[C@@H]1O[C@H](CO)[C@@H](O)[C@H](O)[C@H]1O | male Sprague-Dawley rat | oral, 80 mg/kg | MRT(0-t) | 5.13 h |
| C[C@H]1Oc2cc(cnc2N)-c2c(nn(C)c2C#N)CN(C)C(=O)c2ccc(F)cc21 | male Sprague-Dawley rat | oral, 5 mg/kg, single dose | MRT(0-t) | 6.6 h |
| C=CC(=O)N1CCC([C@@H]2CCNc3c(C(N)=O)c(-c4ccc(Oc5ccccc5)cc4)nn32)CC1 | Sprague-Dawley rat | oral, 16 mg/kg | MRT(0-t) | 3.81 h |
| COc1ccc(N(Cc2csc(-c3ccccc3)n2)C(=O)CCCCCC(=O)NO)cc1 | female Sprague-Dawley rat | oral, 30 mg/kg | MRT | 3.18 h |
| Nc1ccn([C@@H]2O[C@H](CO)[C@@H](O)C2(F)F)c(=O)n1 | male Sprague-Dawley rat | intraperitoneal, 5 mg/kg | MRT(0-inf) | 52.8 min |
